From ChEMBL document CHEMBL3045357, “DNA adducts as biomarkers for oxidative and genotoxic stress from pesticides in crop plants” (J Agric Food Chem, 2008)

Key:
Assay type in all cases: organism-based
Details in all cases: in vivo, other, 336 h
Glycine max [1] = assay: Genotoxicity in Glycine max (soybean) exposed to compound through spray 4 times over 2 weeks assessed as relative adduct level A2 measured per 10^9 nucleotides using HX-dG internal standard using [32P]labeling based autoradiography relative to untreated control
How it was run: (§1)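 Plants (2–6 weeks grown), groups of 2–4, sprayed 4 times over 2 weeks with formulations diluted per label (chlorothalonil 1:256, carbaryl 1:64 in water); controls water-sprayed. DNA from 1 g leaf via DNeasy Maxi kit. 10 µg DNA digested with micrococcal nuclease/spleen phosphodiesterase (4 h, 37 °C), NP1-enriched (45 min, 37 °C), labelled with [γ-32P]ATP/T4 kinase (45 min, 37 °C).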

Glycine max [2] = assay: Genotoxicity in Glycine max (soybean) exposed to compound through spray 4 times over 2 weeks assessed as relative adduct level A3 measured per 10^9 nucleotides using HX-dG internal standard using [32P]labeling based autoradiography relative to untreated control; how it was run: as §1
Glycine max [3] = assay: Genotoxicity in Glycine max (soybean) exposed to compound through spray 4 times over 2 weeks assessed as HNE-dG adducts using [32P]labeling based autoradiography (reference value: 34 cpm); how it was run: as §1
Glycine max [4] = assay: Genotoxicity in Glycine max (soybean) exposed to compound through spray 4 times over 2 weeks assessed as relative adduct level A2 measured per 10^9 nucleotides using [32P]labeling based autoradiography relative to untreated control; how it was run: as §1
Glycine max [5] = assay: Genotoxicity in Glycine max (soybean) exposed to compound through spray 4 times over 2 weeks assessed as relative adduct level A1 measured per 10^9 nucleotides using [32P]labeling based autoradiography relative to untreated control; how it was run: as §1
Glycine max [6] = assay: Genotoxicity in Glycine max (soybean) exposed to compound through spray 4 times over 2 weeks assessed as HX-dG adducts using [32P]labeling based autoradiography; how it was run: as §1
Glycine max [7] = assay: Genotoxicity in Glycine max (soybean) exposed to compound through spray 4 times over 2 weeks assessed as relative adduct level A1 measured per 10^9 nucleotides using HX-dG internal standard using [32P]labeling based autoradiography relative to untreated control; how it was run: as §1
Glycine max [8] = assay: Genotoxicity in Glycine max (soybean) exposed to compound through spray 4 times over 2 weeks assessed as HX-dG adducts measured per 10^9 nucleotides using [32P]labeling based autoradiography; how it was run: as §1
Glycine max [9] = assay: Genotoxicity in Glycine max (soybean) exposed to compound through spray 4 times over 2 weeks assessed as HNE-dG adducts measured per 10^9 nucleotides using [32P]labeling based autoradiography (reference value: 2 no unit); how it was run: as §1
Glycine max [10] = assay: Genotoxicity in Glycine max (soybean) exposed to compound through spray 4 times over 2 weeks assessed as relative adduct level A3 measured per 10^9 nucleotides using [32P]labeling based autoradiography relative to untreated control; how it was run: as §1
Glycine max [11] = assay: Genotoxicity in Glycine max (soybean) exposed to compound through spray 4 times over 2 weeks assessed as relative adduct level A6 measured per 10^9 nucleotides using [32P]labeling based autoradiography relative to untreated control; how it was run: as §1
Glycine max [12] = assay: Genotoxicity in Glycine max (soybean) exposed to compound through spray 4 times over 2 weeks assessed as relative adduct level A4 measured per 10^9 nucleotides using HX-dG internal standard using [32P]labeling based autoradiography relative to untreated control; how it was run: as §1
Glycine max [13] = assay: Genotoxicity in Glycine max (soybean) exposed to compound through spray 4 times over 2 weeks assessed as relative adduct level A4 measured per 10^9 nucleotides using [32P]labeling based autoradiography relative to untreated control; how it was run: as §1
Glycine max [14] = assay: Genotoxicity in Glycine max (soybean) exposed to compound through spray 4 times over 2 weeks assessed as relative adduct level A6 measured per 10^9 nucleotides using HX-dG internal standard using [32P]labeling based autoradiography relative to untreated control; how it was run: as §1
Glycine max [15] = assay: Genotoxicity in Glycine max (soybean) exposed to compound through spray 4 times over 2 weeks assessed as relative adduct level A5 measured per 10^9 nucleotides using HX-dG internal standard using [32P]labeling based autoradiography relative to untreated control; how it was run: as §1
Glycine max [16] = assay: Genotoxicity in Glycine max (soybean) exposed to compound through spray 4 times over 2 weeks assessed as relative adduct level A5 measured per 10^9 nucleotides using [32P]labeling based autoradiography relative to untreated control; how it was run: as §1

Structure (SMILES)	Activity (Glycine max [1]) [cpm]	Activity (Glycine max [2]) [cpm]	Activity (Glycine max [3]) [cpm]	Activity (Glycine max [4])	Activity (Glycine max [5])	Activity (Glycine max [6]) [cpm]	Activity (Glycine max [7]) [cpm]	Activity (Glycine max [8])	Activity (Glycine max [9])	Activity (Glycine max [10])	Activity (Glycine max [11])	Activity (Glycine max [12]) [cpm]	Activity (Glycine max [13])	Activity (Glycine max [14]) [cpm]	Activity (Glycine max [15]) [cpm]	Activity (Glycine max [16])
CC(C)[C@H](C(=O)O[C@H](C#N)c1cccc(Oc2ccccc2)c1)c1ccc(Cl)cc1	2477	7857	3062	49	26	8264	1344	215	60	154						
CCOP(=S)(OCC)Oc1cc(C)nc(C(C)C)n1 [DIMPYLATE]	2483	1377	1679	49	1	1823	46	47	33	27	27	927	18	1396	341	7
